Results: ChEMBL document CHEMBL1158430, “Bulky 1,4-benzoxazine derivatives with antifungal activity” (2009)
In brackets after ≈: the same amount, converted by molar mass. Activity calls are given as the source filed them. No cut-off for these calls is given here.

How the values were obtained:
[1] = tested on: Candida albicans; test: Antifungal activity against Candida albicans PCA-2 after 24 hrs by broth microdilution assay; assay type: functional; settings: PCA-2, 24 h
Summary of the method: (§1)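 Yeasts kept on Sabouraud agar by serial passage. A single colony was suspended in saline, washed twice, counted by hemocytometer and added at 5 × 10⁴ CFU in RPMI 1640/MOPS pH 7.0 to serial compound dilutions. Compounds were stocked in 20% ethanol. Incubation was at 37 °C. MIC is the lowest concentration giving complete growth inhibition, read visually.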

[2] = tested on: Candida albicans; test: Antifungal activity against Candida albicans PCA-2 after 48 hrs by broth microdilution assay; assay type: functional; settings: PCA-2, 48 h; summary of the method: as §1
[3] = tested on: Cryptococcus neoformans; test: Antifungal activity against Cryptococcus neoformans CAP67 after 48 hrs by broth microdilution assay; assay type: functional; settings: CAP67, 48 h
[4] = tested on: Candida albicans; test: Antifungal activity against Candida albicans CA-6 infected in CD1 mouse assessed as reduction of fungal burden in kidneys at 10 mg/kg, ip pretreated 2 hrs before fungus-challenge and once daily for 6 days measured 7 days post-infection; assay type: functional, organism-based; set-up: dose 10 mg/kg; settings: Kidney
Summary of the method: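 Female outbred CD1 mice, 8–10 weeks old, were infected i.v. on day 0 with 2.5 × 10⁵ CA-6 blastospores. Dosing was 10 mg/kg i.p. 2 h before challenge, then daily for 6 days; vehicle was 0.2 ml 2% EtOH in saline i.p. At day 7, kidney homogenates were serially diluted and plated on Sabouraud agar for CFU. Three experiments, 4 mice/group.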

[5] = tested on: Candida albicans; test: Antifungal activity against Candida albicans CA-6 after 24 hrs by broth microdilution assay; assay type: functional; settings: CA-6, 24 h; summary of the method: as §1
[6] = tested on: Candida parapsilosis; test: Antifungal activity against Candida parapsilosis after 24 hrs by broth microdilution assay; assay type: functional; settings: Lodderomyces parapsilosis; summary of the method: as §1
[7] = tested on: Candida parapsilosis; test: Antifungal activity against Candida parapsilosis after 48 hrs by broth microdilution assay; assay type: functional; settings: Lodderomyces parapsilosis; summary of the method: as §1
[8] = tested on: Candida albicans; test: Antifungal activity against Candida albicans CA-6 infected in CD1 mouse assessed as survival from fungus-induced mortality at 10 mg/kg, ip pretreated 2 hrs before fungus-challenge and once daily for 6 days; assay type: functional
Summary of the method: (§2)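 Female outbred CD1 mice, 8–10 weeks old, infected i.v. on day 0 with C. albicans CA-6 blastospores (7 × 10⁵/mouse). Given 10 mg/kg i.p. 2 h before infection, then once daily for 6 consecutive days. Vehicle was 0.2 ml 2% EtOH in saline i.p. Survival monitored over a 30-day observation period. Three repeat experiments, 4 animals/group.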

[9] = tested on: Nakaseomyces glabratus; test: Antifungal activity against Candida glabrata after 48 hrs by broth microdilution assay; assay type: functional; summary of the method: as §1
[10] = tested on: Candida albicans; test: Antifungal activity against Candida albicans CA-6 after 48 hrs by broth microdilution assay; assay type: functional; settings: CA-6, 48 h; summary of the method: as §1
[11] = tested on: Pichia kudriavzevii; test: Antifungal activity against Candida krusei after 48 hrs by broth microdilution assay; assay type: functional; summary of the method: as §1
[12] = tested on: Candida albicans; test: Antifungal activity against Candida albicans CA-6 infected in CD1 mouse assessed as reduction of fungal burden in kidneys treated with 0.3 ml serum of 10 mg/kg, ip dosed mouse collected after 1 hr determined 7 days post-infection; assay type: functional, organism-based; set-up: dose 10 mg/kg; settings: Kidney
Summary of the method: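 Donor mice received 10 mg/kg i.p. or vehicle (0.2 ml 2% EtOH in saline); serum was collected 1 h later. Recipient CD1 mice received 0.3 ml serum i.p. 1 h before i.v. challenge with 7 × 10⁵ CA-6 per mouse. Kidney CFU were counted on Sabouraud agar 7 days after challenge.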

[13] = tested on: Pichia kudriavzevii; test: Antifungal activity against Candida krusei after 24 hrs by broth microdilution assay; assay type: functional; summary of the method: as §1
[14] = tested on: Cryptococcus neoformans; test: Antifungal activity against Cryptococcus neoformans 6995 after 48 hrs by broth microdilution assay; assay type: functional; settings: Cryptococcus neoformans, 6995, 48 h
[15] = tested on: Nakaseomyces glabratus; test: Antifungal activity against Candida glabrata after 24 hrs by broth microdilution assay; assay type: functional; summary of the method: as §1
[16] = tested on: Candida albicans; test: Antifungal activity against Candida albicans CA-6 infected in CD1 mouse assessed as reduction fungal cell number in kidney at 10 mg/kg, ip pretreated 2 hrs before fungus-challenge and once daily for 6 days measured 7 days post-infection by periodic acid-Schiff staining; assay type: functional, organism-based; set-up: dose 10 mg/kg
Summary of the method: (§3)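 CD1 mice were challenged i.v. with 7 × 10⁵ CA-6 per mouse. Dosing was 10 mg/kg 2 h before challenge, then once daily for 6 days. Kidneys were excised 7 days post-infection, formalin-fixed and paraffin-embedded. Sections were stained with periodic acid-Schiff and assessed histologically for fungal cells and inflammatory foci.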

[17] = tested on: Candida albicans; test: Antifungal activity against Candida albicans CA-6 infected in CD1 mouse assessed as reduction of inflammatory foci in kidney at 10 mg/kg, ip pretreated 2 hrs before fungus-challenge and once daily for 6 days measured 7 days post-infection by periodic acid-Schiff staining; assay type: functional, organism-based; set-up: dose 10 mg/kg; summary of the method: as §3
[18] = tested on: Candida albicans; test: Antifungal activity against Candida albicans CA-6 infected in CD1 mouse assessed as survival days in 30 days observation period at 10 mg/kg, ip pretreated 2 hrs before fungus-challenge and once daily for 6 days; assay type: functional; settings: route intraperitoneal; summary of the method: as §2

| SMILES | MIC [1] | MIC [2] | MIC [3] | Activity [4] | MIC [5] | MIC [6] | MIC [7] | Activity ([8]; route intraperitoneal) | MIC [9] | MIC [10] | MIC [11] | Activity [12] | MIC [13] | MIC [14] | MIC [15] | Activity [16] | Activity [17] | Activity [8] | Activity [18] |
| --- | --- | --- | --- | --- | --- | --- | --- | --- | --- | --- | --- | --- | --- | --- | --- | --- | --- | --- | --- |
| CCCCC1Oc2ccc(OC[C@@H]3CO[C@](Cn4ccnc4)(c4ccc(Cl)cc4Cl)O3)cc2N(C)C1=O (relative stereo) | > 500 µg/mL | > 500 µg/mL | 3.9 µg/mL (≈ 7.14 µM) | Active | 0.49 µg/mL (≈ 0.897 µM) | 125 µg/mL (≈ 229 µM) | 500 µg/mL (≈ 915 µM) | 50% | > 500 µg/mL | 0.49 µg/mL (≈ 0.897 µM) | 7.8 µg/mL (≈ 14.3 µM) | Active | 3.9 µg/mL (≈ 7.14 µM) | 7.8 µg/mL (≈ 14.3 µM) | 62.5 µg/mL (≈ 114 µM) | Active | Active | – | – |
| CN1C(=O)COc2ccc(OC[C@@H]3CO[C@](Cn4ccnc4)(c4ccc(Cl)cc4Cl)O3)cc21 (relative stereo) | > 500 µg/mL | > 500 µg/mL | 0.03 µg/mL (≈ 0.0612 µM) | – | 0.49 µg/mL (≈ 0.999 µM) | > 500 µg/mL | > 500 µg/mL | – | 250 µg/mL (≈ 510 µM) | 0.49 µg/mL (≈ 0.999 µM) | > 500 µg/mL | – | 15.6 µg/mL (≈ 31.8 µM) | 1.95 µg/mL (≈ 3.98 µM) | 15.6 µg/mL (≈ 31.8 µM) | – | – | inactive | – |
| CN1C(=O)COc2ccc(OC[C@H]3CO[C@](Cn4ccnc4)(c4ccc(Cl)cc4Cl)O3)cc21 (relative stereo) | > 500 µg/mL | > 500 µg/mL | 0.0019 µg/mL (≈ 0.00387 µM) | – | 0.49 µg/mL (≈ 0.999 µM) | 250 µg/mL (≈ 510 µM) | > 500 µg/mL | – | > 500 µg/mL | 0.49 µg/mL (≈ 0.999 µM) | > 500 µg/mL | – | 15.6 µg/mL (≈ 31.8 µM) | 0.24 µg/mL (≈ 0.489 µM) | 7.8 µg/mL (≈ 15.9 µM) | – | – | inactive | – |
| CCCCC1Oc2ccc(OC[C@H]3CO[C@](Cn4ccnc4)(c4ccc(Cl)cc4Cl)O3)cc2N(C)C1=O (relative stereo) | 125 µg/mL (≈ 229 µM) | 125 µg/mL (≈ 229 µM) | 1.95 µg/mL (≈ 3.57 µM) | Active | 0.49 µg/mL (≈ 0.897 µM) | 31.2 µg/mL (≈ 57.2 µM) | 31.2 µg/mL (≈ 57.2 µM) | – | 125 µg/mL (≈ 229 µM) | 0.49 µg/mL (≈ 0.897 µM) | 3.9 µg/mL (≈ 7.14 µM) | Active | 3.9 µg/mL (≈ 7.14 µM) | 7.8 µg/mL (≈ 14.3 µM) | 31.2 µg/mL (≈ 57.2 µM) | Active | Active | – | 23 days |
| OC(Cn1cncn1)(Cn1cncn1)c1ccc(F)cc1F [FLUCONAZOLE] | > 500 µg/mL | > 500 µg/mL | 0.49 µg/mL (≈ 1.6 µM) | Active | < 0.0076 µg/mL | 7.8 µg/mL (≈ 25.5 µM) | 15.6 µg/mL (≈ 50.9 µM) | 75% | 250 µg/mL (≈ 816 µM) | < 0.0076 µg/mL | > 500 µg/mL | Active | 250 µg/mL (≈ 816 µM) | 3.9 µg/mL (≈ 12.7 µM) | 125 µg/mL (≈ 408 µM) | Active | Active | – | – |
| CC(=O)N1CCN(c2ccc(OCC3COC(Cn4ccnc4)(c4ccc(Cl)cc4Cl)O3)cc2)CC1 (centres undefined) [KETOCONAZOLE] | 15.6 µg/mL (≈ 29.4 µM) | 15.6 µg/mL (≈ 29.4 µM) | 0.00012 µg/mL (≈ 0.000226 µM) | – | < 0.0076 µg/mL | < 6e-05 µg/mL | 0.00095 µg/mL (≈ 0.00179 µM) | – | 1.95 µg/mL (≈ 3.67 µM) | < 0.0076 µg/mL | 0.97 µg/mL (≈ 1.83 µM) | – | 0.49 µg/mL (≈ 0.922 µM) | 0.00095 µg/mL (≈ 0.00179 µM) | 0.12 µg/mL (≈ 0.226 µM) | – | – | – | – |
